Measurements of several laboratories.
Each line is one published result; the experiments were not run side by side.
Target: Serine/threonine-protein kinase Chk1 (CHEK1, Homo sapiens, UniProt O14757)
Sequence (O14757 1-476, as in one of the studies): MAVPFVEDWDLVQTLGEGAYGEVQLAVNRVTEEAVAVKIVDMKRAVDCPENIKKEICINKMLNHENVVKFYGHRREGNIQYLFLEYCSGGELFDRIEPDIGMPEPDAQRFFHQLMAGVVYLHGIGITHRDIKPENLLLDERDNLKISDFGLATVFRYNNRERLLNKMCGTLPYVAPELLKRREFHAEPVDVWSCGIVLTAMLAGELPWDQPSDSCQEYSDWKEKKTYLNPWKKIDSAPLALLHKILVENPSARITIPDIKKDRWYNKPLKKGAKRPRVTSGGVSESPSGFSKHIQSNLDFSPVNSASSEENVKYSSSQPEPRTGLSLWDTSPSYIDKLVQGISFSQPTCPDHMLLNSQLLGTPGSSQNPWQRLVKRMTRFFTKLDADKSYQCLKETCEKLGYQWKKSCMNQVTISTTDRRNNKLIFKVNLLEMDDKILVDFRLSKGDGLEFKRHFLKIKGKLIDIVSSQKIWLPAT

`CC(C)(C)c1nc2c(s1)c1nc(N)ncc1c1ccc(NS(=O)(=O)c3c(F)cccc3F)c(F)c12` has a remaining activity of 94% (enzyme activity; inhibitor; radiometric; 1 µM).
`N#CC1(c2ccccn2)CCN(Cc2cc(C(=O)N3CCCC3)c(=O)n3ccccc23)CC1` has a remaining binding of 90% (cell-free assay; competition with immobilised ligand; 1 µM).
`C[S+]([O-])c1ccc(-c2nc(-c3ccncc3)c(-c3ccc(F)cc3)[nH]2)cc1` (stereo not drawn) has a remaining signal of 97.3% (cell-free assay; 0.5 µM).
`COc1cc(Nc2cnc(C#N)c(O[C@H](C)CN(C)C)n2)ncc1-c1cnn(C)c1` gave a remaining activity of 6% (enzyme activity; inhibitor; radiometric; 10 µM).
For `COCCOc1nc(-c2ccc(Cl)nc2)nc2c1CN(C(=O)c1ncn3ccccc13)CC2`, the remaining binding was 100% (cell-free assay; competition with immobilised ligand; 0.1 µM).
`N#CCCc1ccc2c(c1)-c1[nH]c3ccc([N+](=O)[O-])cc3c1CC(=O)N2` has a remaining signal of 45.1% (cell-free assay; 0.5 µM).
With `Cc1ccc(C(=O)Nc2ccc(CN3CCN(C)CC3)c(C(F)(F)F)c2)cc1C#Cc1cnc2cccnn12` the remaining activity was 96% (enzyme activity; inhibitor; 23.5 nM).
For `C#Cc1cccc(Nc2ncnc3cc(OCCOC)c(OCCOC)cc23)c1`, the remaining signal was 95.1% (cell-free assay; 0.5 µM).
`Oc1cccc(-c2nc(N3CCOCC3)c3oc4ncccc4c3n2)c1` gave a remaining activity of 115% (enzyme activity; inhibitor; 10 µM).
`Cc1ccc(NC(=O)c2ccc(CN3CCN(C)CC3)cc2)cc1Nc1nc(-c2cccnc2)cs1` gave a remaining signal of 110% (cell-free assay; 0.5 µM).
`Cn1c(=O)n(-c2ccc(C(C)(C)C#N)cc2)c2c3cc(-c4cnc5ccccc5c4)ccc3ncc21` has a remaining activity of 146% (enzyme activity; inhibitor; 10 µM).
`COc1cc(/C=C/C(=O)CC(=O)/C=C/c2ccc(O)c(OC)c2)ccc1O` has an activity vs control of 57% (enzyme activity; inhibitor; 1 µM).
With `Nc1nc(Nc2ccccc2)sc1C(=O)c1c(F)cccc1F` the remaining activity was 86% (enzyme activity; inhibitor; 10 µM).
`CCN1CCN(Cc2ccc(NC(=O)c3ccc(C)c(/C=C/c4cnc5[nH]ccc5c4OC)c3)cc2C(F)(F)F)CC1` gave an inhibition of -51.1% (target engagement in cells; inhibitor; chemoproteomics; A-375; 5 µM).
For `C[C@@]1(Cc2ccc(C#N)cc2)C(=O)N(c2cc(Cl)cc(Cl)c2)c2ncc(C(=O)NC3(c4nc(C5CCC5)no4)CC3)n21`, the remaining binding was 90% (cell-free assay; competition with immobilised ligand; 1 µM).
`Cc1sc(C(=O)NC2COC2)cc1-n1cc(NC(=O)Nc2c(F)cccc2Cl)cn1` gave a remaining activity of 118% (enzyme activity; inhibitor; 10 µM).
`COc1ccc2cc(OCC3(C(=O)O)CN(C(=O)c4ccc(F)cc4)C3)ccc2c1` gave a remaining binding of 87% (cell-free assay; competition with immobilised ligand; 1 µM).
With `Cc1cc(NC(=O)c2cccc3cc(-c4cccc5[nH]nc(N)c45)ccc23)ccc1F` the activity vs control was 96% (enzyme activity; inhibitor; 0.1 µM).
`O=C(NS(=O)(=O)c1ccc(NCC2CCOCC2)c([N+](=O)[O-])c1)c1ccc(N2CCN(Cc3ccc(C(F)(F)F)cc3-c3ccc(Cl)cc3)CC2)cc1Oc1cnc2[nH]ccc2c1` has a remaining binding of 100% (cell-free assay; competition with immobilised ligand; 1 µM).
`COc1cc2c(Nc3ccc(Br)cc3F)ncnc2cc1OCC1CCN(C)CC1` has a remaining signal of 94.4% (cell-free assay; 0.5 µM).
For `CNC(=O)Nc1ccc2c(c1)[C@@]1(CC2)OC(=O)N(CC(=O)N(Cc2ccc(F)cc2)[C@@H](C)C(F)(F)F)C1=O`, the remaining binding was 100% (cell-free assay; competition with immobilised ligand; 1 µM).
The remaining activity of `Cc1cnc(NC2CCOCC2)nc1-n1cnc(C(=O)NC(CN)c2cc(F)cc(Cl)c2)c1` (stereo not drawn) is reported as 35% (enzyme activity; inhibitor; radiometric; 1 µM).
`Cc1nccc(COC(=O)N2C[C@@H]3[C@@H](CNC(=O)c4ccc5[nH]nnc5c4)[C@@H]3C2)n1` gave a remaining binding of 100% (cell-free assay; competition with immobilised ligand; 1 µM).
`Nc1nc(NC2CCCCC2)sc1C(=O)c1ccccc1` has a remaining activity of 96% (enzyme activity; inhibitor; 10 µM).
